Screening results: PubChem BioAssay, Johns Hopkins Ion Channel Center
hERG rescue: hERG rescue from dofetilide block, primary screen, cell-based, CHO-hERG, FluxOR thallium flux, dofetilide IC70 | activation (rescue from dofetilide block), less the hit threshold, % at 10 µM | hit rate 0.51% among 310,000 | dofetilide IC70 present | Voltage-gated inwardly rectifying potassium channel KCNH2 (Homo sapiens), Q12809;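 active = activation above the mean of controls blocked by dofetilide plus 5 SD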;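 also: thallium influx through hERG after potassium depolarization seen as dye fluorescence rise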
Target sequence (Q12809 whole entry, looked up): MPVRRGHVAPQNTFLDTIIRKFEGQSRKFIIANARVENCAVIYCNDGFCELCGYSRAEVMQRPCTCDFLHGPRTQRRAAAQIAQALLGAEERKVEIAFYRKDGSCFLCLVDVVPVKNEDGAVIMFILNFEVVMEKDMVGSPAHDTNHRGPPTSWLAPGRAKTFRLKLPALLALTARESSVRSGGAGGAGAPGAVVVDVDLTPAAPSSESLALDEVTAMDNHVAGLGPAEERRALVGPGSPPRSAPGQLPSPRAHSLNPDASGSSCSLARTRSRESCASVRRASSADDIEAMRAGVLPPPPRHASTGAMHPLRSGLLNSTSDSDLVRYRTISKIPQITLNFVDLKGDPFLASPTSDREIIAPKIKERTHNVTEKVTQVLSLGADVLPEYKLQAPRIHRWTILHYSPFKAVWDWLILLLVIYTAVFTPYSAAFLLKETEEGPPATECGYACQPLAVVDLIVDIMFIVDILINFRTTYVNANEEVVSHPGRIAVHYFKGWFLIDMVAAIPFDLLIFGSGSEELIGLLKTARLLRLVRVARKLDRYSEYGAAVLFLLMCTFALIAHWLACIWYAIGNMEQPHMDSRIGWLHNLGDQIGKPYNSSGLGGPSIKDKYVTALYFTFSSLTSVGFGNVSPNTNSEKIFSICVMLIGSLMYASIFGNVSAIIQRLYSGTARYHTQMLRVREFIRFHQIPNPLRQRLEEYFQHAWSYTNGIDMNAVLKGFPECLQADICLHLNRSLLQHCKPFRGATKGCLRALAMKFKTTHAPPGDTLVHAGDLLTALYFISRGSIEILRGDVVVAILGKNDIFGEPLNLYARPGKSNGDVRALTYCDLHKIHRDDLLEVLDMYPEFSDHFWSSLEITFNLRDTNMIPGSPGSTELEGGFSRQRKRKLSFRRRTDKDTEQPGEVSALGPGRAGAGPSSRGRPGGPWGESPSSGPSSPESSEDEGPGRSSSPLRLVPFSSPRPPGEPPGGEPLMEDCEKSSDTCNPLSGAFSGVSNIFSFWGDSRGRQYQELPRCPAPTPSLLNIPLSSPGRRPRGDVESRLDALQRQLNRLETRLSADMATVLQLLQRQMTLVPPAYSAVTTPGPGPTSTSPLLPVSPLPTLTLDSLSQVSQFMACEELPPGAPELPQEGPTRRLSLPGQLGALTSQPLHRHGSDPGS
KCNK3 block: human KCNK3 channel inhibitors, primary screen, CHO cells, FluxOR thallium flux, B-score; Potassium channel subfamily K member 3 (Homo sapiens), O14649; hit rate 0.84% among 340,000; B-score at 10 µM; AID 602410, 2012; FluxOR fluorescence; stronger effect = lower value;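 active = B-score under library mean minus 4 SD, starting fluorescence ratio at most library mean plus 5 SD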;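 also: more negative B-score means stronger inhibition of thallium flux through KCNK3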
KCNK9 inh: KCNK9 potassium channel inhibitors, primary screen, HEK293 cells, thallium flux | Potassium channel subfamily K member 9 (Homo sapiens), Q9NPC2 | FluxOR thallium flux fluorescence; stronger effect = lower value | B-score at 10 µM | hit rate 1.2% among 310,000 | AID 488922, 2010;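 active = ratio B-score over 3 SD below the library mean, with starting fluorescence within 5 SD of its mean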;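 also: negative B-score means less thallium flux so channel inhibition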
KCNQ1 block: inhibitors of human KCNQ1 channel, primary screen, cell-based, thallium flux, high-throughput; Potassium voltage-gated channel subfamily KQT member 1 (Homo sapiens), P51787; CHO-K1 KCNQ1, FluxOR thallium flux fluorescence; stronger effect = higher value; B-score at 10 µM; hit rate 1.3% among 310,000; AID 2642, 2010;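 active = compounds whose thallium flux B-score, printed positive for inhibition, exceeds three library SD while starting fluorescence stays within three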;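 also: channel opened by potassium depolarization with thallium stimulus after 20 min compound exposure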
KCNQ1 act: potentiators or activators of KCNQ1 channel, primary screen, cell-based, thallium flux, high-throughput; Potassium voltage-gated channel subfamily KQT member 1 (Homo sapiens), P51787; CHO-K1 KCNQ1, thallium flux FluxOR fluorescence; stronger effect = higher value; B-score at 10 µM; hit rate 0.35% among 310,000;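 active = fluorescence ratio B-score, a plate-corrected score, at least three library SD, with initial intensity B-score within 5 SD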
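Medium – assay buffer, equal DMSO in all wells · Material – CHO-K1 cell line with stable KCNQ1 potassium channel expression · Signal – kinetic FluxOR thallium fluorescence, 10-s 1-Hz baseline, 110-s post-stimulus read · Compound – single concentration per compound, DMSO matched to controls · Schedule – 37 °C overnight plating, 90-min dark dye load, 20-min compound pretreatment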
Kir21 inh: inhibitors of mouse Kir2.1 inward-rectifier potassium channel. HEK293-Kir2.1, FluxOR thallium flux fluorescence; stronger effect = lower value. B-score at 10 µM. hit rate 0.85% among 310,000;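 active = fluorescence ratio B-score at or below minus 3 SD of library scores, with starting-brightness B-score within 2 SD, cut at about -4.2 in these data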;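 also: channel flux triggered by added potassium and thallium sulfate stimulus; B-score of peak minus minimum fluorescence over baseline after thallium stimulus; more negative B-score means stronger Kir2.1 block with less thallium influx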
KCNK3 inh conf: retest of human KCNK3 channel inhibitors, confirmation, CHO cells, FluxOR thallium flux, triplicate. shares compounds with KCNK3 block. FluxOR fluorescence; 0% buffer, 100% carvedilol maximal block. ratio percent of control, % at 10 µM. hit rate 99% among 2,400. AID 651638, 2012;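 active = ratio percent of control, averaged over triplicates, above buffer control mean plus 5 SD, cut at about 64% in these data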;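 also: ratio is the fluorescence rise from min to max over baseline after thallium stimulus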
KCNK3 uninduced: thallium flux inhibition in non-induced cells, primary screen, counter-screen for KCNK3 inhibitor project, cell-based, non-induced KCNK3 line, FluxOR thallium, triplicate; shares compounds with KCNK3 block; non-induced KCNK3 parental cells; stronger effect = lower value; thallium flux ratio (lower = more inhibition) at 10 µM; hit rate 40% among 2,400; AID 651747, 2012;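 active = thallium flux ratio, averaged over three wells, more than 5 SD below the buffer control mean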;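 also: host cells are CHO cells without KCNK3 induction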
Large screens that a line does not name were inactive (follow-up assays come after a bar, where shown). Most compounds without a hit are left out; they make up all but 3.8% or so of the library.

O=C(c1cc2c(ccc3ccccc32)o1)N1CCCCC1	KCNK3 block -9.12 | KCNK3 inh conf 83.7 | KCNK3 uninduced inactive
COc1ccc(-c2nc(CSCC(=O)N3CCN(C(=O)c4ccco4)CC3)c(C)o2)cc1OC	none
CCOC(=O)CC(=O)CSc1nc2c(sc(=S)n2-c2ccccc2)c(=O)[nH]1	none
O=C(Nc1ccccc1F)NC1CCCCCCC1	none
Cc1cc(C)n(C2=NS(=O)(=O)c3ccccc32)n1	none
COc1ccc(OC)c(-c2csc(NC(=O)Cc3ccccc3)n2)c1	KCNK3 block -9.44 | KCNK3 inh conf 125.0 | KCNK3 uninduced 0.148
CSCCC(NC(=O)COc1ccccc1)C(=O)N1CCCC(C(F)(F)F)C1 (stereo not given)	none
CCOc1ccc(/C=N/n2c(C3CCCCC3)n[nH]c2=S)cc1	none
COc1ccccc1OCc1ccc(C(=O)N(C)c2ccccc2)o1	none
CCc1ccc(-c2cc(C)no2)cc1S(=O)(=O)N1CCN(c2ccccc2F)CC1	KCNK3 block -8.8 | KCNK3 inh conf 81 | KCNK3 uninduced inactive
COc1ccccc1-c1c(C)oc2c(CN3CCN(CCO)CC3)c(O)ccc2c1=O	KCNK3 block -19.8 | KCNK3 inh conf 59.0 | KCNK3 uninduced inactive
Cc1[nH]n(-c2ccccc2)c(=O)c1Sc1ccc(Cl)cc1	none
CC1CN(c2nc3ccccc3nc2SCC(=O)Nc2ccc(F)cc2)CC(C)O1 (stereo not given)	KCNK3 block -8.75 | KCNK3 inh conf 105.7 | KCNK3 uninduced 0.142
N#Cc1nc(-c2ccco2)oc1N1CCN(c2cccc(Cl)c2)CC1	KCNK3 block -9.6 | KCNK3 inh conf 111 | KCNK3 uninduced inactive
O=C(CSC1=N/C(=C/c2ccco2)C(=O)N1c1ccc(OC(F)F)cc1)NC1CCS(=O)(=O)C1 (stereo not given)	KCNK3 block -8.9 | KCNK3 inh conf 83 | KCNK3 uninduced inactive
O=C(NCCn1cc(SCc2ccc(F)cc2)c2ccccc21)c1ccccc1F	KCNK3 block -16.4, KCNK9 inh -7.55, KCNQ1 block 11 | KCNK3 inh conf 139.7 | KCNK3 uninduced 0.119
CCn1c(=O)c(C(=O)Nc2ccsc2C(=O)OC)c(O)c2ccccc21	none (no result: KCNK3 block)
Cc1cc(C(=O)NCC23CC4CC(CC(C4)C2)C3)c(C)o1	none (no result: KCNK3 block)
O=C(Nc1ccc(Br)cc1F)c1ccc2c(c1)N(Cc1ccccc1)C(=O)CS2=O (stereo not given)	KCNK3 block -13 | KCNK3 inh conf 100 | KCNK3 uninduced inactive
CC(=O)Nc1ccc(S(=O)(=O)NCC2(N3CCOCC3)CCCCC2)cc1	none (no result: hERG rescue, KCNK9 inh, KCNQ1 block, KCNQ1 act, Kir21 inh)
Cc1ccc2c(C)c(C(=O)N3CCN(c4ncccn4)CC3)oc2c1C	KCNK3 block -9.12, KCNK9 inh -6.73 | KCNK3 inh conf 69.3 | KCNK3 uninduced inactive
COc1ccc(S(=O)(=O)NCCSCc2ccccc2C)cc1Br	KCNK3 block -8.86 | KCNK3 inh conf 125.7 | KCNK3 uninduced 0.125
O=C(CSc1nc2ccccc2c(=O)n1CC1CCCO1)Nc1ccccc1Cl (stereo not given)	KCNK3 block -12, KCNK9 inh -7.6 | KCNK3 inh conf 104 | KCNK3 uninduced inactive
Cc1c(N2CCCC2)cc2c(c1NC(=O)c1ccccc1Cl)C(C)(C)CC2(C)C	KCNK3 block -9.3 | KCNK3 inh conf 114 | KCNK3 uninduced 0.13
